Source: ChEMBL document CHEMBL5512642, “Novel triterpenoid pyrones, phthalimides and phthalates are selectively cytotoxic in CCRF-CEM cancer cells - Synthesis, potency, and mitochondrial mechanism of action” (Eur J Med Chem, 2024)
Calls of active or inactive are those of the source. No cut-off for these calls is given here.

Key:
CCRF-CEM [1] = assay: Induction of apoptosis in human CCRF-CEM cells assessed as early apoptotic cells at 1 time IC50 incubated for 24 hrs by Annexin V and propidium iodide staining based flow cytometry analysis (reference value: 1.4%); format: functional
HCT-116 = assay: Cytotoxicity against human HCT-116 cells assessed as reduction in cell viability incubated for 72 hrs by MTS assay; format: functional, cell-based; settings: HCT-116, 72 h
[2] = Apparent permeability of the compound across apical to basolateral side in MDCK-MDR1 cells assessed as compound recovery at 10 uM incubated for 1 hr by RF-MS analysis; format: ADME, cell-based, Canis lupus familiaris; settings: dog, read-out: Activity
Summary of the method: (§1)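 Caco-2 and MDCK-MDR1 monolayers; transport measured in both directions, apical→basolateral and basolateral→apical. Efflux ratio taken from the two directions; ER > 2 counted as active efflux. Compound recovery reported. Cell-based permeability runs done in duplicate.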

[3] = Plasma protein binding in human assessed as fraction bound at 10 uM by rapid equilibrium dialysis based RF-MS analysis; format: ADME, cell-free; settings: read-out: PPB (converted)
Summary of the method: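 Human plasma protein binding measured by equilibrium dialysis and reported as percent fraction bound. Run in triplicate.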

[4] = Stability in human plasma assessed as compound remaining measured 15 mins by RF-MS analysis; format: ADME, cell-free; settings: read-out: Stability
Summary of the method: (§2)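 Compounds incubated in human plasma in vitro for up to 2 h. Percent remaining sampled at 15, 30, 60 and 120 min. Run in triplicate.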

CCRF-CEM [5] = assay: Induction of apoptosis in human CCRF-CEM cells assessed as reduction in Bcl-2 expression at 5 time of IC50 incubated for 24 hrs by Western blot analysis; format: functional, cell-based
Summary of the method: (§3)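 Lysate 20 µg protein per lane on SDS-PAGE, transferred to nitrocellulose, blocked in 5% BSA/TBS-Tween. Probed overnight at 4 °C with anti-caspase-3, Bcl-2, Bcl-XL, β-actin, then HRP secondary 1 h. ECL chemiluminescence detection.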

[6] = Stability in human plasma assessed as compound remaining measured 30 mins by RF-MS analysis; format: ADME, cell-free; settings: read-out: Stability; summary of the method: as §2
[7] = Metabolic stability in human liver microsomes assessed as compound remaining at measured at 15 mins in presence of NADPH by RF-MS analysis; format: ADME, Microsome; settings: read-out: Stability
Summary of the method: (§4)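 Human liver microsomes with NADPH cofactor to assess phase I oxidation. Compound remaining sampled at 15, 30 and 60 min; intrinsic clearance derived and categorized. Run in triplicate.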

CCRF-CEM [8] = assay: Induction of apoptosis in human CCRF-CEM cells assessed as viable cells at 1 time IC50 incubated for 24 hrs by Annexin V and propidium iodide staining based flow cytometry analysis (reference value: 98%); format: functional
CCRF-CEM [9] = assay: Induction of apoptosis in human CCRF-CEM cells assessed as necrotic cells at 1 time IC50 incubated for 24 hrs by Annexin V and propidium iodide staining based flow cytometry analysis (reference value: 0.1%); format: functional
CCRF-CEM [10] = assay: Induction of apoptosis in human CCRF-CEM cells assessed as late apoptotic cells at 1 time IC50 incubated for 24 hrs by Annexin V and propidium iodide staining based flow cytometry analysis (reference value: 0.5%); format: functional
CCRF-CEM [11] = assay: Induction of apoptosis in human CCRF-CEM cells assessed as necrotic cells at 5 time IC50 incubated for 24 hrs by Annexin V and propidium iodide staining based flow cytometry analysis (reference value: 0.; format: functional
[12] = Cytotoxicity against human BJ cells assessed as reduction in cell viability incubated for 72 hrs by MTS assay; format: toxicity, cell-based
[13] = Cytotoxicity against human MRC5 cells assessed as reduction in cell viability incubated for 72 hrs by MTS assay; format: toxicity, cell-based
CEM-DNR = assay: Cytotoxicity against human CEM-DNR cells assessed as reduction in cell viability incubated for 72 hrs by MTS assay; format: functional, cell-based
CCRF-CEM [14] = assay: Induction of apoptosis in human CCRF-CEM cells assessed as reduction in Bcl-XL expression at 5 time of IC50 incubated for 24 hrs by Western blot analysis; format: functional, cell-based; summary of the method: as §3
CCRF-CEM [15] = assay: Induction of mitochondrial membrane potential loss in human CCRF-CEM cells assessed as cells with depolarized mitochondria (P2 gate) by measuring green fluorescence intensity at 5 time IC50 incubated for 24 hrs by JC-1 staining based flow cytometry (reference value: 2.1%)
[16] = Apparent permeability of the compound in MDCK-MDR1 cells at 10 uM incubated for 1 hr by RF-MS analysis; format: ADME, cell-based, Canis lupus familiaris; settings: dog; summary of the method: as §1
CCRF-CEM [17] = assay: Cytotoxicity against human CCRF-CEM cells assessed as reduction in cell viability incubated for 72 hrs by MTS assay; format: functional, cell-based
[18] = Stability in human plasma assessed as compound remaining measured 60 mins by RF-MS analysis; format: ADME, cell-free; settings: read-out: Stability; summary of the method: as §2
[19] = Apparent permeability of the compound across apical to basolateral side in human Caco-2 cells assessed as compound recovery; format: ADME, cell-based; settings: read-out: Activity; summary of the method: as §1
CCRF-CEM [20] = assay: Induction of apoptosis in human CCRF-CEM cells assessed as reduction in caspase-3 expression at 5 time of IC50 incubated for 24 hrs by Western blot analysis; format: functional, cell-based; summary of the method: as §3
[21] = Stability in human plasma assessed as compound remaining measured 120 mins by RF-MS analysis; format: ADME, cell-free; settings: read-out: Stability; summary of the method: as §2
CCRF-CEM [22] = assay: Induction of apoptosis in human CCRF-CEM cells assessed as viable cells at 5 time IC50 incubated for 24 hrs by Annexin V and propidium iodide staining based flow cytometry analysis (reference value: 98%); format: functional
U2OS = assay: Cytotoxicity against human U2OS cells assessed as reduction in cell viability incubated for 72 hrs by MTS assay; format: functional, cell-based
K562 = assay: Cytotoxicity against human K562 cells assessed as reduction in cell viability incubated for 72 hrs by MTS assay; format: functional, cell-based; settings: K562, 72 h
HCT 116 TP53(-/-) = assay: Cytotoxicity against human HCT116-p53-null cells assessed as reduction in cell viability incubated for 72 hrs by MTS assay; format: functional, cell-based
[23] = Cytotoxicity against human K562-Tax cells assessed as reduction in cell viability incubated for 72 hrs by MTS assay; format: functional, cell-based
A549 = assay: Cytotoxicity against human A549 cells assessed as reduction in cell viability incubated for 72 hrs by MTS assay; format: functional, cell-based; settings: A549, 72 h
CCRF-CEM [24] = assay: Induction of apoptosis in human CCRF-CEM cells assessed as late apoptotic cells at 5 time IC50 incubated for 24 hrs by Annexin V and propidium iodide staining based flow cytometry analysis (reference value: 0.5%); format: functional
CCRF-CEM [25] = assay: Induction of mitochondrial membrane potential loss in human CCRF-CEM cells assessed as cells with depolarized mitochondria (P2 gate) by measuring green fluorescence intensity at 1 time IC50 incubated for 24 hrs by JC-1 staining based flow cytometry (reference value: 2.1%)
[26] = Apparent permeability of the compound in human Caco-2 cells; format: ADME, cell-based; summary of the method: as §1
[27] = Metabolic stability in human liver microsomes assessed as compound remaining at measured at 60 mins in presence of NADPH by RF-MS analysis; format: ADME, Microsome; settings: read-out: Stability; summary of the method: as §4
CCRF-CEM [28] = assay: Induction of apoptosis in human CCRF-CEM cells assessed as early apoptotic cells at 5 time IC50 incubated for 24 hrs by Annexin V and propidium iodide staining based flow cytometry analysis (reference value: 1.4%); format: functional

Compound `C=C(C)[C@@H]1CC[C@]2(C(=O)O)CC[C@]3(C)[C@H](CC[C@@H]4[C@@]5(C)CC6=C(C7C(=O)N(c8ccccc8)C(=O)C7C=C6C(F)(F)F)C(C)(C)[C@@H]5CC[C@]43C)[C@@H]12` (some centres undefined) has an Activity (CCRF-CEM [1]) of 4.3%, an IC50 (HCT-116) of 7.8 µM and a recovery at 1 h, 10 µM [2] of 94.1%. For the same compound, the fraction unbound at 10 µM [3] was 0.273, the remaining at 0.25 h [4] was 100% and the Activity (CCRF-CEM [5]) was “Active”. It also gave a remaining at 0.5 h [6] of 92.7%, a remaining at 0.25 h [7] of 99% and an Activity (CCRF-CEM [8]) of 92.5%. For the same compound, the Activity (CCRF-CEM [9]) was 0%, the Activity (CCRF-CEM [10]) was 3.2% and the Activity (CCRF-CEM [11]) was 0.1%. The IC50 at 72 h [12] was > 50 µM, the IC50 at 72 h [13] was 28 µM and the IC50 (CEM-DNR) was 20 µM. For the same compound, the Activity (CCRF-CEM [14]) was “Active”, the Activity (CCRF-CEM [15]) was 2.6% and the Papp at 1 h, 10 µM [16] was 0.1 ×10⁻⁶ cm/s. It also gave an IC50 (CCRF-CEM [17]) of 4.2 µM, a remaining at 1 h [18] of 95.8% and a recovery [19] of 86%. The Activity (CCRF-CEM [20]) was “Active”, the remaining at 2 h [21] was 101% and the Activity (CCRF-CEM [22]) was 91.8%. It also gave an IC50 (U2OS) of 7.6 µM, an IC50 (K562) of 25 µM and an IC50 (HCT 116 TP53(-/-)) of 12 µM. For the same compound, the IC50 [23] was 9.7 µM, the IC50 (A549) was 9.7 µM and the Activity (CCRF-CEM [24]) was 2.9%. For the same compound, the Activity (CCRF-CEM [25]) was 2%, the Papp [26] was 0.04 ×10⁻⁶ cm/s and the remaining at 1 h [27] was 79%. The Activity (CCRF-CEM [28]) was 5.2%.
For `COC(=O)c1cc(C(F)(F)F)c2c(c1C(=O)OC)C(C)(C)[C@@H]1CC[C@]3(C)[C@H](CC[C@@H]4[C@H]5[C@H](C(C)C)CC[C@]5(C(=O)O)CC[C@]43C)[C@@]1(C)C2`, the IC50 (HCT-116) was > 50 µM, the IC50 at 72 h [12] was > 50 µM and the IC50 at 72 h [13] was > 50 µM. The IC50 (CEM-DNR) was > 50 µM, the IC50 (CCRF-CEM [17]) was 5.3 µM and the IC50 (U2OS) was 11 µM. The IC50 (K562) was > 50 µM, the IC50 (HCT 116 TP53(-/-)) was > 50 µM and the IC50 [23] was > 50 µM. For the same compound, the IC50 (A549) was > 50 µM.
In the case of `C=C(C)[C@@H]1CC[C@]2(C(=O)O)CC[C@]3(C)[C@H](CC[C@@H]4[C@@]5(C)Cc6c(C(F)(F)F)cc7c(c6C(C)(C)[C@@H]5CC[C@]43C)C(=O)N(c3ccccc3)C7=O)[C@@H]12`, the IC50 (HCT-116) is reported as > 50 µM, the IC50 at 72 h [12] is reported as > 50 µM and the IC50 at 72 h [13] is reported as > 50 µM. The IC50 (CEM-DNR) was > 50 µM, the IC50 (CCRF-CEM [17]) was > 50 µM and the IC50 (U2OS) was > 50 µM. The IC50 (K562) was > 50 µM, the IC50 (HCT 116 TP53(-/-)) was > 50 µM and the IC50 [23] was > 50 µM. For the same compound, the IC50 (A549) was > 50 µM.
With `CC(C)[C@@H]1CC[C@]2(C(=O)O)CC[C@]3(C)[C@H](CC[C@@H]4[C@@]5(C)Cc6c(C(F)(F)F)cc7c(c6C(C)(C)[C@@H]5CC[C@]43C)C(=O)N(c3ccccc3)C7=O)[C@@H]12` the IC50 (HCT-116) was > 50 µM, the IC50 at 72 h [12] was > 50 µM and the IC50 at 72 h [13] was > 50 µM. For the same compound, the IC50 (CEM-DNR) was > 50 µM, the IC50 (CCRF-CEM [17]) was > 50 µM and the IC50 (U2OS) was > 50 µM. For the same compound, the IC50 (K562) was > 50 µM, the IC50 (HCT 116 TP53(-/-)) was > 50 µM and the IC50 [23] was > 50 µM. The IC50 (A549) was > 50 µM.
For `C[C@H]1[C@H](C)CC[C@]2(C(=O)O)CC[C@]3(C)C(=CC[C@@H]4[C@@]5(C)Cc6c(C(F)(F)F)cc(=O)oc6C(C)(C)[C@@H]5CC[C@]43C)[C@H]12`, the IC50 (HCT-116) was 25 µM, the IC50 at 72 h [12] was > 50 µM and the IC50 at 72 h [13] was > 50 µM. It also gave an IC50 (CEM-DNR) of 19.5 µM, an IC50 (CCRF-CEM [17]) of 6.3 µM and an IC50 (U2OS) of 23 µM. It also gave an IC50 (K562) of 23 µM, an IC50 (HCT 116 TP53(-/-)) of 27 µM and an IC50 [23] of 21 µM. It also gave an IC50 (A549) of 17 µM.
